Laboratory results published in ChEMBL document CHEMBL4270643, “Structure-based drug design: Synthesis and biological evaluation of quinazolin-4-amine derivatives as selective Aurora A kinase inhibitors” (Eur J Med Chem, 2018).
Activity calls are given as the source filed them. The rule behind the calls is not given here.

What was measured:
MDA-MB-231 [1] = assay: Antitumor activity against human MDA-MB-231 cells xenografted in BALB/c athymic nude mouse assessed as tumor growth inhibition at 30 mg/kg, ig administered every 2 days for 18 days relative to control; assay type: functional; details: MDA-MB-231, po, read-out: TGI
Method in brief: (§1)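 Nude mice with established MDA-MB-231 xenografts dosed intragastrically every 2 days for 18 days; vehicle control group; n=4 per group. Tumor volume estimated over time and compared by two-way repeated-measures ANOVA; dissected tumors weighed at end. Data as mean ±SD.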

MDA-MB-231 [2] = assay: Cell cycle arrest in human MDA-MB-231 cells assessed as accumulation at G2/M phase after 24 hrs by propidium iodide staining based flow cytometry; assay type: functional
Method in brief: (§2)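 MDA-MB-231 cells exposed to test compound at indicated doses, MLN8237, or 0.1% DMSO control for 24 h; cell-cycle distribution, including G2/M and 4N/8N populations, read by flow cytometry.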

MDA-MB-231 [3] = assay: Induction of apoptosis in human MDA-MB-231 cells assessed as annexin-V positive cells at 2 uM after 48 hrs by Annexin-V-FITC/propidium iodide staining based flow cytometry (reference value: 15.46 +/- 1.18%); assay type: functional
Mus musculus [4] = assay: Toxicity in BALB/c athymic nude mouse xenografted with human MDA-MB-231 cells assessed as effect on MCHC level at 30 mg/kg, ig administered every 2 days for 18 days measured post last dose; assay type: organism-based; details: in vivo, po
Method in brief: (§3)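 After the 18-day intragastric course (every 2 days), blood cell counts taken from untreated, vehicle and dosed mice; groups compared by unpaired two-tailed t-test; mean ±SD, n=4.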

Aurora kinase A = target: T1, Aurora kinase A (Homo sapiens, UniProt O14965); assay: Inhibition of Aurora A (unknown origin) using FAM-labelled peptide as substrate pretreated for 10 mins followed by substrate addition and measured after 60 mins by fluorescence assay
T1 sequence (O14965 whole entry): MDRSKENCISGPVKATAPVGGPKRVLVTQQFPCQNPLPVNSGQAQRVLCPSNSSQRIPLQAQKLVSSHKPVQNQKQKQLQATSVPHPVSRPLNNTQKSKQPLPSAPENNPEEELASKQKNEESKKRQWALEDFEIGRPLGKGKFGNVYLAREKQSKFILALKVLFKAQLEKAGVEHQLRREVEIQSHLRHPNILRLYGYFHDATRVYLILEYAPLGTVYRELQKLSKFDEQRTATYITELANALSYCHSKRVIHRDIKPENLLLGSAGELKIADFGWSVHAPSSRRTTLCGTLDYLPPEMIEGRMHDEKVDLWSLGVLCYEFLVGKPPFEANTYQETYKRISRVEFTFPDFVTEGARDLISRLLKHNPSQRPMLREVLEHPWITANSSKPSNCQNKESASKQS
Method in brief: (§4)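 Kinase IC50 values are the mean of at least two independent experiments; selectivity is the Aurora A/B ratio of these IC50s.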

MCF7 = assay: Antiproliferative activity against human MCF7 cells after 48 hrs by CCK8 assay; assay type: functional, cell-based; details: Homo sapiens, MCF7, 48 h; read-out: IC50
Aurora kinase B [5] = target: T2, Aurora kinase B (Homo sapiens, UniProt Q96GD4); assay: Inhibition of Aurora B in human 293T cells assessed as reduction in histone H3 phosphorylation at Ser10 residue at 1 to 2 uM after 24 hrs by Western blot analysis; assay type: cell-based
Method in brief: (§5)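 293T cells treated 24 h with increasing doses or 0.1% DMSO control; lysates probed by Western blot for p-Aurora A (Thr288) and p-histone H3 (Ser10), with GAPDH as loading control.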

Mus musculus [6] = assay: Toxicity in BALB/c athymic nude mouse xenografted with human MDA-MB-231 cells assessed as effect on spleen weight at 30 mg/kg, ig administered every 2 days for 18 days measured post last dose; assay type: organism-based; details: in vivo, po
Method in brief: (§6)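 Xenograft-bearing nude mice dosed intragastrically every 2 days for 18 days; body weight tracked throughout. After treatment ended, liver, lung, kidney and spleen weighed in untreated, vehicle and dosed groups; unpaired two-tailed t-test; mean ±SD, n=4.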

K562 = assay: Antiproliferative activity against human K562 cells after 48 hrs by CCK8 assay; assay type: functional, cell-based; details: Homo sapiens, K562, 48 h; read-out: IC50
Mus musculus [7] = assay: Toxicity in BALB/c athymic nude mouse xenografted with human MDA-MB-231 cells assessed as effect on kidney weight at 30 mg/kg, ig administered every 2 days for 18 days measured post last dose; assay type: organism-based; details: in vivo, po; method in brief: as §6
[8] = target: Voltage-gated inwardly rectifying potassium channel KCNH2 (Homo sapiens, UniProt Q12809); assay: Inhibition of human ERG expressed in CHO cells at -80 mV holding potential by whole-cell patch clamp method; assay type: cell-based
MDA-MB-231 [9] = assay: Antitumor activity against human MDA-MB-231 cells xenografted in BALB/c athymic nude mouse assessed as tumor weight at 30 mg/kg, ig administered every 2 days for 18 days (reference value: 1.7 +/- 0.84 g); assay type: functional; method in brief: as §1
MDA-MB-231 [10] = assay: Induction of morphological changes in human MDA-MB-231 cells assessed as monopolar/multipolar spindle formation at 1 uM by DAPI staining based microscopic analysis; assay type: functional, cell-based
Method in brief: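 MDA-MB-231 cells incubated 24 h with 1 µM compound or 0.1% DMSO; immunofluorescence imaging of centrosomes, spindles and nuclei at ×1000 to score spindle polarity and chromosome alignment at the metaphase plate.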

MDA-MB-231 [11] = assay: Cell cycle arrest in human MDA-MB-231 cells assessed as accumulation of cells with 4N/8N DNA content after 24 hrs by propidium iodide staining based flow cytometry; assay type: functional; method in brief: as §2
Mus musculus [12] = assay: Toxicity in BALB/c athymic nude mouse xenografted with human MDA-MB-231 cells assessed as effect on MCV level at 30 mg/kg, ig administered every 2 days for 18 days measured post last dose; assay type: organism-based; details: in vivo, po; method in brief: as §3
Mus musculus [13] = assay: Toxicity in BALB/c athymic nude mouse xenografted with human MDA-MB-231 cells assessed as effect on lung weight at 30 mg/kg, ig administered every 2 days for 18 days measured post last dose; assay type: organism-based; details: in vivo, po; method in brief: as §6
Aurora kinase B [14] = target: T2, Aurora kinase B; assay: Inhibition of Aurora B (unknown origin) using FAM-labelled peptide as substrate pretreated for 10 mins followed by substrate addition and measured after 60 mins by fluorescence assay; method in brief: as §4
Mus musculus [15] = assay: Toxicity in BALB/c athymic nude mouse xenografted with human MDA-MB-231 cells assessed as effect on WBC level at 30 mg/kg, ig administered every 2 days for 18 days measured post last dose; assay type: organism-based; details: in vivo, po; method in brief: as §3
[16] = target: T3, Aurora kinase A (Homo sapiens) (UniProt O14965); assay: Inhibition of Aurora A phosphorylation at Thr288 residue in human 293T cells at 1 to 2 uM after 24 hrs by western blot analysis; assay type: cell-based; method in brief: as §5
T3 sequence (whole entry): T1 sequence (O14965 whole entry)

Mus musculus [17] = assay: Toxicity in BALB/c athymic nude mouse xenografted with human MDA-MB-231 cells assessed as effect on RDW-SD level at 30 mg/kg, ig administered every 2 days for 18 days measured post last dose; assay type: organism-based; details: in vivo, po; method in brief: as §3
MDA-MB-231 [18] = assay: Inhibition of colony formation in human MDA-MB-231 cells assessed as reduction in number of colonies at 3 uM after 7 days by crystal violet staining based assay; assay type: functional, cell-based
Method in brief: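 Colony formation of MDA-MB-231 cells grown 7 days with 3 µM compound or 0.1% DMSO; colony numbers counted and compared against control.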

Mus musculus [19] = assay: Toxicity in BALB/c athymic nude mouse xenografted with human MDA-MB-231 cells assessed as body weight loss at 30 mg/kg, ig administered every 2 days for 18 days measured during compound dosing; assay type: organism-based; details: in vivo, po; method in brief: as §6
[20] = target: T3, Aurora kinase A (Homo sapiens); assay: Inhibition of Aurora A phosphorylation at Thr288 residue in human 293T cells at 1 uM after 24 hrs by western blot analysis; assay type: cell-based; method in brief: as §5

T2 sequence (Q96GD4 whole entry): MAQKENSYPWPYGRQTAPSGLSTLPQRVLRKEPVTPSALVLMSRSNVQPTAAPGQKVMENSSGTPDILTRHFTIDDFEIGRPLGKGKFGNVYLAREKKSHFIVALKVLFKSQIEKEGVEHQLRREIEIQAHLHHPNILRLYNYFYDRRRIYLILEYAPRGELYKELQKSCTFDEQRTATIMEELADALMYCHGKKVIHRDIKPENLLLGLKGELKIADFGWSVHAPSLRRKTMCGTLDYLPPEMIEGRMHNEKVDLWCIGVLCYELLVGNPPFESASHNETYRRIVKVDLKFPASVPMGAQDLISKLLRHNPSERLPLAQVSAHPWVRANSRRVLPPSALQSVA
Chain of Voltage-gated inwardly rectifying potassium channel KCNH2 (Q12809 whole entry): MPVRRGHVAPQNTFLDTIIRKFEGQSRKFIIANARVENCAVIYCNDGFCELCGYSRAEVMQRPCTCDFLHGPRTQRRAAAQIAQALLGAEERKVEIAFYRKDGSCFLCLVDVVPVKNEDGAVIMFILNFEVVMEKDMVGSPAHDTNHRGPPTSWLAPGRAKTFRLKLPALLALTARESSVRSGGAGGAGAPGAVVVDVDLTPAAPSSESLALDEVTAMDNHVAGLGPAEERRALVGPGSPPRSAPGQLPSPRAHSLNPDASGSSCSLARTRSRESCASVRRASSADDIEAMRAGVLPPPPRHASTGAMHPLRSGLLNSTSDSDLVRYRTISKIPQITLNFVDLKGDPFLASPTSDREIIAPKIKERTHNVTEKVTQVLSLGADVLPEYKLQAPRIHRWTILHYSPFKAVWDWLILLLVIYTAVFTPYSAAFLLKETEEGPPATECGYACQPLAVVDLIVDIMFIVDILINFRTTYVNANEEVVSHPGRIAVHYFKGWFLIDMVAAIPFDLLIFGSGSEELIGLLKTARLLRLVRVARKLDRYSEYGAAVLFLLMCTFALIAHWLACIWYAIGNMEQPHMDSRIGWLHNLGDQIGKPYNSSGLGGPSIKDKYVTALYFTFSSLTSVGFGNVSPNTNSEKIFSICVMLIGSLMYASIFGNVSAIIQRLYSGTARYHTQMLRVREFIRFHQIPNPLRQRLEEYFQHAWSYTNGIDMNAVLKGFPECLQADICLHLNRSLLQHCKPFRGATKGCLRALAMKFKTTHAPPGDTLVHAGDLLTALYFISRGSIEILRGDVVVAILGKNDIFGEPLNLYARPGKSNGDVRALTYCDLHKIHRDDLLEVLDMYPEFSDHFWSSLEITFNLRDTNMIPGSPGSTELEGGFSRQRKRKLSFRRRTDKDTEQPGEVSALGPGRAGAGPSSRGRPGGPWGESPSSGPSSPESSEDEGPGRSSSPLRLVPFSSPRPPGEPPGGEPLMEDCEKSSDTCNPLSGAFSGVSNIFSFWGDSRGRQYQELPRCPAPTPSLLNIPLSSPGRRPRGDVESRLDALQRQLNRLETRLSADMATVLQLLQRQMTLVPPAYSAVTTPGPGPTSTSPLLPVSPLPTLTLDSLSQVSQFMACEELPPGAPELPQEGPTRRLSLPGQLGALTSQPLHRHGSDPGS

SMILES: CCOC(=O)C1CCN(c2ccc3c(Nc4cc(C)[nH]n4)nc(-c4ccccc4)nc3c2)CC1
- inhibition in vivo at 30 mg/kg (MDA-MB-231 [1]): 45%
- Activity (MDA-MB-231 [2]): Dose-dependent effect
- Activity (MDA-MB-231 [3]): 42.33%
- Activity (Mus musculus [4]): Non-Toxic
- IC50 (Aurora kinase A): 0.038 µM
- IC50 (MCF7): 2.23 µM
- inhibition (INH) (Aurora kinase B [5]): Not Active
- Activity (Mus musculus [6]): Non-Toxic
- IC50 (K562): 1.09 µM
- Activity (Mus musculus [7]): Non-Toxic
- IC50 [8]: > 10 µM
- Activity (MDA-MB-231 [9]): 0.85 g
- Activity (MDA-MB-231 [10]): Active
- Activity (MDA-MB-231 [11]): Dose-dependent effect
- Activity (Mus musculus [12]): Non-Toxic
- Activity (Mus musculus [13]): Non-Toxic
- IC50 (Aurora kinase B [14]): 2.52 µM
- Activity (Mus musculus [15]): Non-Toxic
- inhibition [16]: Active
- Activity (Mus musculus [17]): Non-Toxic
- Activity (MDA-MB-231 [18]): Active
- Activity (Mus musculus [19]): Non-Toxic
- inhibition [20]: Active
